Compounds with a hit are over-represented: about 2.7% of the library has one in this group of screens.
NR1D1 modulator – modulators of Rev-erb alpha DNA binding, primary screen, biochemical, FITC-DNA, fluorescence polarization, uHTS | Nuclear receptor subfamily 1 group D member 1 (Homo sapiens), P20393 | AID 1259318, 2017 | Rev-erbα–FITC-DNA binding, 90 min | activity, % at 10 µM | 370,000 tested, 0.79% active;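 active = activity above about 14%, limit read from the data; passing the limit was not always enough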
NR2E3 ag-1 – NR2E3 agonists in two-hybrid cells, primary screen, cell-based, luminescence, CHO-S, Gal4-NCOR/VP16-NR2E3; Photoreceptor-specific nuclear receptor (Homo sapiens), Q9Y5X4; inhibition of corepressor binding, % at 3.98 µM; 360,000 tested, 0.35% active; AID 602229, 2012; luciferase;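 active = inhibition above the mean of all tested compounds plus 3 SD, cut at about 70% in these data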;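 also: higher means lower luciferase signal from less NR2E3 corepressor binding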
Target sequence (Q9Y5X4 whole entry, looked up, the tested form may be a part): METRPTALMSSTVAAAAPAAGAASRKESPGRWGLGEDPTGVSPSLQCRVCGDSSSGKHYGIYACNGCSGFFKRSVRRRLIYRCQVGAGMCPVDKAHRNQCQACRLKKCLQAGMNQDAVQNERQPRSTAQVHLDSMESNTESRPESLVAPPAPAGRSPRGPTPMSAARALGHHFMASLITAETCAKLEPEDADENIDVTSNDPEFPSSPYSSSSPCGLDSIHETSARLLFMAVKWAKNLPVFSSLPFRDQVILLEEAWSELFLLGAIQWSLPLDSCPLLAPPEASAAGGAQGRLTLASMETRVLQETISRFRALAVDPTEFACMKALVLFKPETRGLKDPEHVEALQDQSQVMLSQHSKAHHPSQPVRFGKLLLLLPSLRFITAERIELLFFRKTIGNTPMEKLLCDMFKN
MC4R ag barr – MC4R agonists recruiting beta-arrestin, primary screen, cell-based, luminescence, agonist arm of biased-ligand search. Melanocortin receptor 4 (Homo sapiens), P32245. U2OS MC4R beta-arrestin complementation; percent of melanotan II response, DMSO zero. activation, % at 8.9 µM. 360,000 tested, 0.98% active. AID 540308, 2011;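 active = activation above a per-plate cutoff, the mean activation of sample wells on that plate plus 3 SD, cut at about 8% in these data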
Target sequence (P32245 whole entry, looked up): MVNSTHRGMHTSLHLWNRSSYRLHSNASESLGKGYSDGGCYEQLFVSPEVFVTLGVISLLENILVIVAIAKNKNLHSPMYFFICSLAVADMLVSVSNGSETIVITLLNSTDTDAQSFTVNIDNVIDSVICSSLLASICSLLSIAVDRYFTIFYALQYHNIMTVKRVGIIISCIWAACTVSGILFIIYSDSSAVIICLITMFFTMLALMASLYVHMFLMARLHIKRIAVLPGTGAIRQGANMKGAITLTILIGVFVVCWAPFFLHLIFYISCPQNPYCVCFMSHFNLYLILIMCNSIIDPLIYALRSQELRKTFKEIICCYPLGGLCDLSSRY
MC4R antagonist – MC4R antagonists of cAMP signaling, primary screen, cell-based, TR-FRET, antagonist arm of biased-ligand search. MC4R-expressing cells, MTII-stimulated cAMP, LANCE TR-FRET. AID 540295, 2011. Melanocortin receptor 4 (Homo sapiens), P32245. inhibition, % at 6.5 µM. 360,000 tested, 0.48% active;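 active = inhibition above its plate's cutoff, the mean of tested wells on that plate plus 3 SD, cut at about 29% in these data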
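Material – human MC4R-expressing U2OS cells · Repeats – no replicates · Detection – TR-FRET with Eu-cAMP and labeled anti-cAMP, 671 nm · Times – compound 30 min, challenge 1 h, detection 1 h · Compound – single nominal compound dose of 6.5 µM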
NR2E3 ag-2 – inhibitors of NR2E3-RetCOR corepressor binding, primary screen, NR2E3 agonist project, biochemical, TR-FRET, GST-NR2E3, biotin-RetCOR | inhibition of corepressor binding, % at 4.78 µM | 320,000 tested, 0.12% active | 1536-well | Photoreceptor-specific nuclear receptor (Homo sapiens), Q9Y5X4;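 active = percent inhibition above the cutoff of mean plus 3 SD of all tested compounds, set per screening campaign, cut at about 20% in these data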
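Material: NR2E3–RetCOR corepressor complex / Amount: 1.35 nM GST-NR2E3 / Medium: Tris pH 7.5 / Compound: single nominal compound dose of 4.8 µM / Incubation: 5 h at 4 °C / Technique: TR-FRET, Eu(K)-anti-GST donor, streptavidin-D2 acceptor, ex 340, em 617/671 nm / Read-out basis: percent loss of FRET ratio relative to control wells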
PG9 Ab binder – binders of HIV-1 gp120 antibody PG9, primary screen, biochemical, TR-FRET | AID 624416, 2012 | inhibition, % at 6.7 µM | TR-FRET gp120-PG9 antibody binding | HIV-1 gp120 / PG9 antibody interaction | 360,000 tested, 0.43% active; in the data active = inhibition above about 8.5%
MC4R barr ag – MC4R beta-arrestin agonists, retest, confirmation, cell-based, luminescence, U2OS | shares compounds with MC4R ag barr | U2OS MC4R beta-arrestin recruitment; scaled DMSO 0%, Melanotan II 100% | activation, % at 8.9 µM | 2,400 tested, 31% active | AID 602192, 2012;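 active = mean activation across replicates above the hit cutoff set in the earlier primary screen, cut at about 8% in these data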
MOR-DOR barr ag – agonists of MOR-DOR heterodimerization, counter-screen for MC4R biased agonist project, cell-based, luminescence; shares compounds with MC4R ag barr; U2OS PathHunter beta-arrestin, beta-gal luminescence; percent of deltorphin B response, DMSO zero; activation, % at 9.2 µM; 2,400 tested, 5.8% active;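 active = mean activation across replicates exceeds the hit threshold derived in the earlier primary screen, cut at about 18% in these data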
A number is an active result.

COc1c(Br)cc(Br)cc1/C=N/NC(=O)c1ccncc1 was read as NR1D1 modulator inactive, NR2E3 ag-1 inactive, MC4R ag barr inactive, MC4R antagonist inactive, NR2E3 ag-2 inactive and PG9 Ab binder inactive.
For Cc1ccc(NC(=O)c2ncn(CCCN3CCN(Cc4cccc5ccccc45)CC3)n2)cc1C the results were NR1D1 modulator inactive, NR2E3 ag-1 inactive, MC4R ag barr 16, MC4R antagonist inactive, PG9 Ab binder inactive, MC4R barr ag 26 and MOR-DOR barr ag inactive.
`Cc1cc(-c2ccccc2)nc(Nc2nc3c(C)cccc3c(=O)[nH]2)n1` gave NR1D1 modulator inactive, NR2E3 ag-1 inactive, MC4R ag barr 19.5, MC4R antagonist inactive, PG9 Ab binder inactive, MC4R barr ag inactive and MOR-DOR barr ag inactive.
Screening COc1ccc(C2CC(c3ccc(Cl)cc3Cl)n3nc(N)nc3N2)cc1 (centres undefined) returned NR1D1 modulator inactive, NR2E3 ag-1 inactive, MC4R ag barr 15.1, MC4R antagonist inactive, NR2E3 ag-2 inactive, PG9 Ab binder inactive, MC4R barr ag 13.2 and MOR-DOR barr ag inactive.
CCCCCCc1cc2cc(S(=O)(=O)c3ccc(C)cc3)c(=O)oc2cc1O was read as NR1D1 modulator inactive, NR2E3 ag-1 inactive, MC4R ag barr 22.0, MC4R antagonist inactive, NR2E3 ag-2 inactive, PG9 Ab binder inactive, MC4R barr ag 9.6 and MOR-DOR barr ag inactive.
Cc1ccc(C(=O)c2coc3c2C(=O)C(=O)c2ccccc2-3)cc1 was read as NR1D1 modulator inactive, NR2E3 ag-1 inactive, MC4R ag barr 16, MC4R antagonist inactive, NR2E3 ag-2 inactive, PG9 Ab binder inactive, MC4R barr ag 17 and MOR-DOR barr ag inactive.
For O=c1c2cc(Cl)ccc2[nH]c(=S)n1Cc1ccco1 the results were NR1D1 modulator inactive, NR2E3 ag-1 inactive, MC4R ag barr inactive, MC4R antagonist inactive, NR2E3 ag-2 inactive and PG9 Ab binder inactive.
Screening COc1ccc(CCNC(=O)Cn2nc(C)c3c(C)n(-c4ccccc4)nc3c2=O)c(OC)c1 returned NR1D1 modulator inactive, NR2E3 ag-1 inactive, MC4R ag barr inactive, MC4R antagonist inactive, NR2E3 ag-2 inactive and PG9 Ab binder inactive.
COc1ccc(-c2cnc3c(NC=O)cc(-c4ccccc4)cn23)cc1OC was read as NR1D1 modulator inactive, NR2E3 ag-1 inactive, MC4R ag barr 27, MC4R antagonist inactive, PG9 Ab binder inactive, MC4R barr ag inactive and MOR-DOR barr ag inactive.
Cc1nc(C)c(-c2ccc(SCC(=O)Nc3ccc(C)c(Cl)c3)nn2)s1 was read as NR1D1 modulator inactive, NR2E3 ag-1 inactive, MC4R ag barr 10, MC4R antagonist inactive, NR2E3 ag-2 inactive, PG9 Ab binder inactive, MC4R barr ag inactive and MOR-DOR barr ag inactive.
Screening Cc1ccc(OCCCC(=O)Nc2nc3ccccc3[nH]2)cc1 returned NR1D1 modulator inactive, NR2E3 ag-1 inactive, MC4R ag barr inactive, MC4R antagonist inactive, NR2E3 ag-2 inactive and PG9 Ab binder inactive.
Cc1cccc(C(=O)Nc2sc3c(c2C#N)CCCCC3)c1 was read as NR1D1 modulator inactive, NR2E3 ag-1 inactive, MC4R ag barr 17, MC4R antagonist inactive, NR2E3 ag-2 inactive, PG9 Ab binder inactive, MC4R barr ag inactive and MOR-DOR barr ag inactive.
Screening Cc1c(-n2c(SCC(=O)O)nnc2-c2ccccc2Br)c(=O)n(-c2ccccc2)n1C returned NR1D1 modulator inactive, NR2E3 ag-1 inactive, MC4R ag barr inactive, MC4R antagonist inactive, NR2E3 ag-2 inactive and PG9 Ab binder inactive.
CC(=NNC(=S)N1CCN(c2ccccn2)CC1)c1ccccn1 was read as NR1D1 modulator inactive, NR2E3 ag-1 inactive, MC4R ag barr inactive, MC4R antagonist inactive and PG9 Ab binder inactive.
O=C(Nc1ccc(Cl)c(Cl)c1)c1csc(-c2ccccc2)n1 was read as NR1D1 modulator inactive, NR2E3 ag-1 inactive, MC4R ag barr 19.8, MC4R antagonist inactive, NR2E3 ag-2 inactive, PG9 Ab binder inactive, MC4R barr ag inactive and MOR-DOR barr ag inactive.
For O=c1c2cc(Cl)ccc2[nH]c(=S)n1Cc1cccs1 the results were NR1D1 modulator inactive, NR2E3 ag-1 inactive, MC4R ag barr 10.0, MC4R antagonist inactive, NR2E3 ag-2 inactive, PG9 Ab binder inactive, MC4R barr ag inactive and MOR-DOR barr ag inactive.
`Cc1cc(S(=O)(=O)NCCC2=CCCCC2)ccc1Br` gave NR1D1 modulator inactive, NR2E3 ag-1 inactive, MC4R ag barr inactive, MC4R antagonist inactive, NR2E3 ag-2 inactive and PG9 Ab binder inactive.
Screening CCOc1ccccc1NC(=O)Cn1cnc2c(nnn2-c2cccc(OC)c2)c1=O returned NR1D1 modulator inactive, NR2E3 ag-1 inactive, MC4R ag barr inactive, MC4R antagonist inactive, NR2E3 ag-2 inactive and PG9 Ab binder inactive.
For COC(=O)C1=C(C)N(Cc2ccccc2)C(=S)NC1c1cccc(OC)c1 (centres undefined) the results were NR1D1 modulator inactive and PG9 Ab binder inactive.
Screening O=C(CSc1nnc(-c2cccs2)o1)N1CCCCC1 returned NR1D1 modulator inactive, NR2E3 ag-1 inactive, MC4R ag barr inactive, MC4R antagonist inactive, NR2E3 ag-2 inactive and PG9 Ab binder inactive.
Cc1ccc(NC(=O)C2C3/C=C\CCCCC32)cc1C (centres undefined) was read as NR1D1 modulator inactive, NR2E3 ag-1 inactive, MC4R ag barr 19, MC4R antagonist inactive, NR2E3 ag-2 inactive, PG9 Ab binder inactive, MC4R barr ag inactive and MOR-DOR barr ag inactive.
For Cc1nn(Cc2ccc([N+](=O)[O-])cc2)c(=O)n1N(C)c1ncc(C(F)(F)F)cc1Cl the results were NR1D1 modulator inactive, NR2E3 ag-1 inactive, MC4R ag barr inactive, MC4R antagonist inactive, NR2E3 ag-2 inactive and PG9 Ab binder inactive.
`CCCCNc1c(-c2ccc(SC3CCCCC3)c(OC)c2)nc2ccc(C)cn12` gave NR1D1 modulator inactive, NR2E3 ag-1 inactive, MC4R ag barr inactive, MC4R antagonist inactive and PG9 Ab binder inactive.
`CCOc1ccc(NC(=S)c2ccncc2)cc1` gave NR1D1 modulator inactive, NR2E3 ag-1 inactive, MC4R ag barr inactive, MC4R antagonist inactive, NR2E3 ag-2 inactive and PG9 Ab binder inactive.

Assay outcomes deposited in PubChem by several laboratories.
